The source of these data is ChEMBL document CHEMBL3112407 (Bioorg Med Chem Lett, 2014).

In assay [1] the target is Receptor tyrosine-protein kinase erbB-2 (Homo sapiens, UniProt P04626). Kind of assay: Inhibition of HER2 (unknown origin) after 10 mins.
Assay [2] has as its target T1, Epidermal growth factor receptor (Homo sapiens, UniProt P00533).
Assay [3] deals with T1, Epidermal growth factor receptor. The format is cell-based, KB.
Assay [4] relates to NCI-N87. As to the kind of experiment: cells. The format is functional, cell-based. The conditions noted are these: Homo sapiens, NCI-N87, 72 h.
Assay [5] has as its system BT-474. Kind of assay: cells. The format is functional, cell-based. The conditions noted are these: Homo sapiens, BT-474, 72 h.
Assay [6] deals with NCI-H1975. As to the kind of experiment: cells. Format: functional, cell-based. Conditions: Homo sapiens, NCI-H1975, 72 h.
For assay [7], the system named is A-431. Kind of assay: cells. Format: functional, cell-based. Conditions: Homo sapiens, A-431, 72 h.
The nature of assay [8]: cells. Format: functional, cell-based. Conditions: Homo sapiens, Calu-3, 72 h.
For assay [9], the system named is NCI-N87. As to the kind of experiment: Ratio of gefitinib IC50 to compound IC50 for human NCI-N87 cells. The format is functional. The procedure, abridged:
(§1)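 MTT growth assay: cells in ATCC-recommended medium with 10% FBS, seeded at 5.0 × 10³ cells/well, adhered overnight at 37 °C, 5% CO₂. Compound added, then 72 h incubation. MTT added for 4 h. Absorbance read at 550 nm, corrected at 690 nm. IC₅₀ from nonlinear regression of concentration–response data. Ratio is the reference-drug IC₅₀ over the compound IC₅₀ from this assay.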

In assay [10] the test system is Calu-3. Kind of assay: Ratio of gefitinib IC50 to compound IC50 for human Calu3 cells. Format: functional. The procedure, abridged: as §1
For assay [11], the system named is BT-474. Kind of assay: Ratio of gefitinib IC50 to compound IC50 for human BT474 cells. Format: functional. The gist of the method:
as §1

The test system of assay [12] is BT-474. As to the kind of experiment: Ratio of erlotinib IC50 to compound IC50 for human BT474 cells. Format: functional. The gist of the method: as §1
Assay [13] relates to NCI-H1975. As to the kind of experiment: Ratio of erlotinib IC50 to compound IC50 for human NCI-H1975 cells. Format: functional. The procedure, abridged: as §1
Assay [14] concerns A-431. Kind of assay: Ratio of gefitinib IC50 to compound IC50 for human A431 cells. Format: functional. The gist of the method: as §1
Assay [15] relates to Calu-3. As to the kind of experiment: Ratio of erlotinib IC50 to compound IC50 for human Calu3 cells. Format: functional. The gist of the method: as §1
Assay [16] relates to NCI-N87. Kind of assay: Ratio of erlotinib IC50 to compound IC50 for human NCI-N87 cells. The format is functional. The gist of the method: as §1
Assay [17] relates to NCI-H1975. Kind of assay: Ratio of gefitinib IC50 to compound IC50 for human NCI-H1975 cells. Format: functional. The gist of the method:
as §1

Assay [18] relates to A-431. Kind of assay: Ratio of erlotinib IC50 to compound IC50 for human A431 cells. Format: functional. The gist of the method:
as §1

Receptor tyrosine-protein kinase erbB-2, sequence (P04626 whole entry): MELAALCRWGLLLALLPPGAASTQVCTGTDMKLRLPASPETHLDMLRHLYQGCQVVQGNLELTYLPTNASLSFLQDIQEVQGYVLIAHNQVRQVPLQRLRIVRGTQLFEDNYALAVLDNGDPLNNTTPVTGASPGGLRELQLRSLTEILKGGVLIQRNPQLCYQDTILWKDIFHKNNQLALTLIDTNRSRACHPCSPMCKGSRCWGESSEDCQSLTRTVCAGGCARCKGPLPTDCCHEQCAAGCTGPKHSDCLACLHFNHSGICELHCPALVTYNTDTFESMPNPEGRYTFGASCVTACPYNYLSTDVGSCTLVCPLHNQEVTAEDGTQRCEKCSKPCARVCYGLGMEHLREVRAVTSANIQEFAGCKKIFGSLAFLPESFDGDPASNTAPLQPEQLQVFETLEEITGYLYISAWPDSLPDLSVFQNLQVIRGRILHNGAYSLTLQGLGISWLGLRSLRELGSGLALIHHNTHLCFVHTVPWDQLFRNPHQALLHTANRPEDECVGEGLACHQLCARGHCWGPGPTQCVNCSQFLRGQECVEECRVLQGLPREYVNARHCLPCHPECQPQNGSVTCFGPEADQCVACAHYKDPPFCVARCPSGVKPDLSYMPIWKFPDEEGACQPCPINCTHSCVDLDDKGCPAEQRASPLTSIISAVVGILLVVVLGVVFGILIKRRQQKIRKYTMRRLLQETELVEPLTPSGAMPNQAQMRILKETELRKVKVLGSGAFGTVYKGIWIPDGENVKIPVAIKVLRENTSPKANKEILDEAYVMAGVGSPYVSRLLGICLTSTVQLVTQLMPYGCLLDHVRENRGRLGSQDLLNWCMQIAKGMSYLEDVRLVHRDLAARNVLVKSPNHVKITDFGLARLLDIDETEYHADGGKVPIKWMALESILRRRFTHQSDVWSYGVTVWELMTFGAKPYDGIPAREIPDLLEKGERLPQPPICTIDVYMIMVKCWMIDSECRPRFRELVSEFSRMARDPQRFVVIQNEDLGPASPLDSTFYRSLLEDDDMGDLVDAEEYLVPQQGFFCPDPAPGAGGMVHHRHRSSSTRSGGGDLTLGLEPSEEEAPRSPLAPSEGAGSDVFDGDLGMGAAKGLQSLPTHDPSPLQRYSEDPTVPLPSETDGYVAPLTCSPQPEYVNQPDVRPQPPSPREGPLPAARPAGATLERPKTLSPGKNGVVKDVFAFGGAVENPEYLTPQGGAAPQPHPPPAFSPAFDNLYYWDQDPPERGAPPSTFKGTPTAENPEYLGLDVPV
T1 sequence (P00533 whole entry): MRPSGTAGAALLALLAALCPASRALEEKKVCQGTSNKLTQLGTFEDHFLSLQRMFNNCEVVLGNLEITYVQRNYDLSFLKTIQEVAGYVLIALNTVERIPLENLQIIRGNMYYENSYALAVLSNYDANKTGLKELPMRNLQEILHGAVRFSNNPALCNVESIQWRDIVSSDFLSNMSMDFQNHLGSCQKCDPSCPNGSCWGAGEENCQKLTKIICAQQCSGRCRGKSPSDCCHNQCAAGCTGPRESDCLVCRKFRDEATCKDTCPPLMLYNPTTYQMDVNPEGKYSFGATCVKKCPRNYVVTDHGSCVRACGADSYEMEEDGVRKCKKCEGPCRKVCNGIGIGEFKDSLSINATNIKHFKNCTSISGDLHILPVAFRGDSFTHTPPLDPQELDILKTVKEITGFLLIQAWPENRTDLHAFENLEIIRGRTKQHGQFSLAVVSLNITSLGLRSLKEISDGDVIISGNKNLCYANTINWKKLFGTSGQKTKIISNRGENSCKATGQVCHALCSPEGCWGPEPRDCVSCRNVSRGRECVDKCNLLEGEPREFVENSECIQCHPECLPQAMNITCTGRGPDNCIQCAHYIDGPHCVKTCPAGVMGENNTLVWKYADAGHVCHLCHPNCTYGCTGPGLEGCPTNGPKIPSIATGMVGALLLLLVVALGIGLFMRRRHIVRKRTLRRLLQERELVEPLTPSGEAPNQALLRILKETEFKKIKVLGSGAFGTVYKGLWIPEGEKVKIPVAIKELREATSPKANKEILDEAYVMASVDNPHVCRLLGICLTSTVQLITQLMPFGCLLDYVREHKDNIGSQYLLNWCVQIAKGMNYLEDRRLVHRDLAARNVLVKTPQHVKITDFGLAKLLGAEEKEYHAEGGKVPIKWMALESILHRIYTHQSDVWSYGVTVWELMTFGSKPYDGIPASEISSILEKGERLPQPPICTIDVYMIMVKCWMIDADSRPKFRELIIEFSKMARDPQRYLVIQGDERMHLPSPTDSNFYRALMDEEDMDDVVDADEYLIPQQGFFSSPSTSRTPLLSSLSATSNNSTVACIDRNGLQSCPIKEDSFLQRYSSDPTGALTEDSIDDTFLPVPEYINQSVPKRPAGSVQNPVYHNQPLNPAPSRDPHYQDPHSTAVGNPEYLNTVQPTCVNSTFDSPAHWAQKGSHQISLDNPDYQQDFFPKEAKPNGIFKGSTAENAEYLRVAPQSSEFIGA

For `C#Cc1cccc(Nc2ncnc3cc4c(cc23)N(C(=O)/C=C/CN(CC)CC)CCO4)c1`, the IC50 (as a rule, the midpoint of a concentration-inhibition curve) in assay [1] amounted to 250 nM; in assay [2], 5 nM; in [3], 42 nM; in [4] it was 150 nM; in assay [5], 550 nM; in assay [6], 680 nM. Besides, the IC50 in assay [7] was 190 nM; in [8], 350 nM.

Take `C#Cc1cccc(Nc2ncnc3cc4c(cc23)N(C(=O)/C=C/CN2CCCCC2C)CCO4)c1` (stereo not given): the 50% inhibitory concentration (IC50) in [1] stood at 290 nM; in assay [4], 270 nM; in assay [5] it was 1150 nM; in [6], 1230 nM; in assay [7], 690 nM; in assay [8] it was 950 nM.

In the case of `C#Cc1cccc(Nc2ncnc3cc4c(cc23)N(C(=O)/C=C/CN2CCOCC2)CCCO4)c1`, the IC50 in assay [3], in assay [4], in [5], in assay [6], in [7] and in assay [8] was over 10000 nM each time.

For `C#Cc1cccc(Nc2ncnc3cc4c(cc23)N(C(=O)/C=C/CN(CC)CC)CCCO4)c1`, the IC50 was over 10000 nM in [3]; over 10000 nM in assay [4]; over 10000 nM in assay [5]; over 10000 nM in assay [6]; 2160 nM in assay [7]; over 10000 nM in [8].

With `C#Cc1cccc(Nc2ncnc3cc4c(cc23)N(C(=O)/C=C/CN2CCN(C)CC2)CCCO4)c1`, the IC50 in [3], in [4], in [5], in [6], in [7] and in assay [8] was over 10000 nM throughout.

For `C#Cc1cccc(Nc2ncnc3cc4c(cc23)N(C(=O)/C=C/CN2CCCC2)CCCO4)c1`, the IC50 in [3] is over 10000 nM; in assay [4], over 10000 nM; in assay [5], over 10000 nM; in [6], 1740 nM; in [7], 1820 nM; in [8] it was over 10000 nM.

For `C#Cc1cccc(Nc2ncnc3cc4c(cc23)N(C(=O)/C=C/CN2CCC(C)CC2)CCO4)c1`, the IC50 in assay [1] worked out at 330 nM; in assay [2], 5 nM; in assay [3], 82 nM; in assay [4], 250 nM; in assay [5] it was 1380 nM; in [6] it was 890 nM. Also, the half-maximal inhibitory concentration (IC50) worked out at 400 nM in assay [7] and 1670 nM in assay [8].

As to `C#Cc1cccc(Nc2ncnc3cc4c(cc23)N(C(=O)/C=C/CN2CCCC2)CCO4)c1`, the IC50 came out at 230 nM in [1]; 3 nM in assay [2]; 60 nM in [3]; 120 nM in [4]; 330 nM in [5]; 320 nM in assay [6]. Also, the IC50 is 110 nM in assay [7] and 710 nM in assay [8].

Take `C#Cc1cccc(Nc2ncnc3cc4c(cc23)N(C(=O)/C=C/CN2CCCCC2)CCCO4)c1`: the half-maximal inhibitory concentration (IC50) was over 10000 nM in [3]; over 10000 nM in [4]; over 10000 nM in [5]; 8590 nM in assay [6]; over 10000 nM in assay [7]; over 10000 nM in assay [8].

As to `C#Cc1cccc(Nc2ncnc3cc4c(cc23)N(C(=O)/C=C/CN2CCOCC2)CCO4)c1`, the half-maximal inhibitory concentration (IC50) in assay [1] came out at 930 nM; in [2] it was 12 nM; in assay [3] it was 640 nM; in assay [4], 600 nM; in [5], 1390 nM; in [6], 770 nM. Besides, the 50% inhibitory concentration (IC50) in [7] was 530 nM; in [8], 1010 nM.

Regarding `C#Cc1cccc(Nc2ncnc3cc4c(cc23)N(C(=O)/C=C/CN2CCN(C)CC2)CCO4)c1`, the concentration for half-maximal inhibition (IC50) in [1] came out at 1110 nM; in assay [2] it was 16 nM; in [3], 780 nM; in assay [4], 220 nM; in assay [5] it was 1330 nM; in assay [6], 1460 nM. In addition, the IC50 stood at 480 nM in [7] and 2060 nM in [8].

As for `C#Cc1cccc(Nc2ncnc3cc4c(cc23)N(C(=O)/C=C/CN(C)C)CCO4)c1`, the IC50 in assay [1] is 250 nM; in assay [2], 3 nM; in [3], 46 nM; in [4], 46 nM; in assay [5], 240 nM; in assay [6] it was 300 nM. The IC50 in assay [7] turned out to be 230 nM; in assay [8] it was 140 nM. The Ratio IC50 in assay [9] is 22; in assay [10] it was 7.1; in assay [11] it was 1.5; in assay [12], over 42; in assay [13], 18; in assay [14], 2.4. Also, the Ratio IC50 is 6.6 in assay [15], over 210 in assay [16], 33 in [17] and 3.3 in [18].

As for `C#Cc1cccc(Nc2ncnc3cc4c(cc23)N(C(=O)/C=C/CN2CCCCC2C)CCCO4)c1` (stereo not given), the IC50 in assay [3], in [4], in assay [5], in assay [6], in assay [7] and in assay [8] was over 10000 nM in each case.

Turning to `C#Cc1cccc(Nc2ncnc3cc4c(cc23)N(C(=O)/C=C/CN2CCC(C)CC2)CCCO4)c1`, the IC50 in assay [3], in assay [4], in assay [5], in [6], in assay [7] and in assay [8] was over 10000 nM in each case.

With `C#Cc1cccc(Nc2ncnc3cc4c(cc23)N(C(=O)/C=C/CN2CCCCC2)CCO4)c1`, the IC50 in [1] worked out at 290 nM; in assay [2], 4 nM; in assay [3] it was 42 nM; in assay [4], 160 nM; in assay [5], 870 nM; in assay [6], 870 nM. Also, the IC50 in [7] is 340 nM; in assay [8], 550 nM.

On to `C#Cc1cccc(Nc2ncnc3cc4c(cc23)N(C(=O)/C=C/CN(C)C)CCCO4)c1`, for which the IC50 in [3] was over 10000 nM; in assay [4], over 10000 nM; in assay [5], over 10000 nM; in assay [6] it was 1860 nM; in assay [7] it was 1750 nM; in assay [8], over 10000 nM.
